Assays:
Format in all cases: cell-based
[1] = target: T1, Glycine receptor subunit alpha-1 (Homo sapiens, UniProt P23415); experiment: Activity at human alpha-1GlyR expressed in HEK293 cells by FMP assay
T1 sequence (P23415 whole entry): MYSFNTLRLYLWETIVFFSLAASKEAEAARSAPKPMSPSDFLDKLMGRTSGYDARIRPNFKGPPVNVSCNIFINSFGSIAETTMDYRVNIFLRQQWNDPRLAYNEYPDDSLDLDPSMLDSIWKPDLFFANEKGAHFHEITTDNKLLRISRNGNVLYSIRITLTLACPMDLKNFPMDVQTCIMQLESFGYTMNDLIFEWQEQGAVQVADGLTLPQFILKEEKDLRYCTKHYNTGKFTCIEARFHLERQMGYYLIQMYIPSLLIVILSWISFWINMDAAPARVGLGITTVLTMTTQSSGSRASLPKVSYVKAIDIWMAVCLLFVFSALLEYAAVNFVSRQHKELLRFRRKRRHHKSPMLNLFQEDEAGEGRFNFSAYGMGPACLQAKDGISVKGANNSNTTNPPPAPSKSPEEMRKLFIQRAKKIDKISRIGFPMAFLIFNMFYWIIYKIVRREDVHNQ
Procedure, shortened: (§1)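 Stable HEK293 lines (α1: G418; α1β: G418 + hygromycin B; α2: hygromycin B) plated on poly-D-lysine 16-24 h. Loaded with FMP dye in HBSS/20 mM HEPES pH 7.4, antagonist present, 30 min at 37 °C. Fluorescence ex 530/em 560 nm read up to 1 min after glycine: 200 µM (α1, α1β) or 500 µM (α2). Duplicates, ≥3 experiments; IC50 from maximal responses.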

[2] = target: T1, Glycine receptor subunit alpha-1; experiment: Activity at human alpha-1-beta-GlyR expressed in HEK293 cells by FMP assay; procedure, shortened: as §1
[3] = target: T2, Glycine receptor subunit alpha-2 (Homo sapiens, UniProt P23416); experiment: Activity at human alpha-2GlyR expressed in HEK293 cells by FMP assay; procedure, shortened: as §1
T2 sequence (P23416 whole entry): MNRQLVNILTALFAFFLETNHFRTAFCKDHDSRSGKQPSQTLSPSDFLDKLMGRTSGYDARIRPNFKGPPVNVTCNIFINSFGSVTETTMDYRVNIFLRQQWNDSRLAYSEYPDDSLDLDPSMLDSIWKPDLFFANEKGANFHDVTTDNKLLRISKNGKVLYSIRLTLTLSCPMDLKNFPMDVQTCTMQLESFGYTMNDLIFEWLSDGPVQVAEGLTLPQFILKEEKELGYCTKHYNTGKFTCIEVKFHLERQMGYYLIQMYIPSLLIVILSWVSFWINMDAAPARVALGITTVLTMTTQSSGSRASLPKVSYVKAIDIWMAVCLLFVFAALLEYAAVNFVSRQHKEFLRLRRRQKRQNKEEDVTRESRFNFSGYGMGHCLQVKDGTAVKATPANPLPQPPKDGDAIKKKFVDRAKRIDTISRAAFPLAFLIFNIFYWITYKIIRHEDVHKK

Compound | IC50 [1] [µM] | IC50 [2] [µM] | IC50 [3] [µM]
COC(=O)/C(C)=C1\CC[C@@]23C4C[C@@H](C(C)(C)C)C25C(OC(=O)[C@@H]5O)O[C@]13C(=O)O4 (stereo partly drawn) | > 100 | > 100 | > 100
C[C@@H]1C(=O)O[C@H]2[C@H](O)[C@]34[C@@H]5C(=O)O[C@@]3(O[C@@H]3OC(=O)[C@H](O)[C@@]34[C@H](C(C)(C)C)[C@@H]5Cl)[C@@]12O | 7.6 | 3.2 | 13
C[C@@H]1C(=O)O[C@H]2C[C@@]34C5C[C@@H](C(C)(C)C)C3C(=O)O[C@]4(C(=O)O5)[C@]21O (stereo partly drawn) | > 100 | > 100 | > 100
CO[C@H]1C(=O)O[C@H]2O[C@@]34OC(=O)[C@@H]5[C@H](O)[C@@H](C(C)(C)C)[C@@]21[C@@]53[C@@H](O)[C@@H]1OC(=O)[C@@H](C)[C@@]14O | 9.8 | 5.2 | 7.8
COC1C[C@]23C4C[C@@H](C(C)(C)C)C25C(OC(=O)[C@@H]5OC(C)=O)O[C@@]3(C(=O)O1)C(=O)O4 (stereo partly drawn) | > 100 | > 100 | > 100
CN[C@@H]1C2OC(=O)[C@]34OC5OC(=O)[C@H](O)C5([C@@H]1C(C)(C)C)[C@@]23[C@@H](O)[C@@H]1OC(=O)[C@@H](C)[C@@]14O (stereo partly drawn) | > 100 | > 100 | > 100
COC1C[C@@]23C4C[C@@H](C(C)(C)C)C25C(OC(=O)[C@@H]5OC)O[C@@]3(C(=O)O1)C(=O)O4 (stereo partly drawn) | > 100 | > 100 | > 100
C[C@@H]1C(=O)O[C@H]2[C@H](O)[C@]34C5OC(=O)[C@@]3(OC3OC(=O)[C@H](O)C34[C@H](C(C)(C)C)C5=O)[C@@]12O (stereo partly drawn) | > 100 | > 100 | > 100
COC(=O)[C@H](OC)C12C(OC)O[C@@]34C(=O)OC(C[C@H]1C(C)(C)C)[C@]23C[C@@H]1OC(=O)[C@@H](C)[C@@]14O (stereo partly drawn) | > 100 | > 100 | > 100
C[C@@H]1CO[C@H]2C[C@@]34C5C[C@@H](C(C)(C)C)C36C(OC[C@@H]6O)O[C@]4(CO5)[C@@]12O (stereo partly drawn) | > 100 | > 100 | > 100
C[C@@H]1CO[C@H]2C[C@@]34C5C[C@@H](C(C)(C)C)C36C(OC[C@@H]6O)O[C@]4(C(=O)O5)[C@@]12O (stereo partly drawn) | > 100 | > 100 | > 100
COC(=O)C(C)[C@H]1CC[C@@]23C4C[C@@H](C(C)(C)C)C25C(OC(=O)[C@@H]5O)O[C@]13C(=O)O4 (stereo partly drawn) | > 100 | > 100 | > 100
CC(C)(C)[C@@H]1CC2OC(=O)C34OC5OC(=O)[C@H](O)C51[C@@]23CC1OC(=O)[C@](C)(O)[C@@]14O (stereo partly drawn) | > 100 | > 100 | > 100
CC(=O)O[C@@H]1C2OC(=O)[C@]34OC5OC(=O)[C@H](O)C5([C@@H]1C(C)(C)C)[C@@]23[C@@H](O)[C@@H]1OC(=O)[C@@H](C)[C@@]14O (stereo partly drawn) | > 100 | > 100 | > 100
CCN[C@@H]1C2OC(=O)[C@]34OC5OC(=O)[C@H](O)C5([C@@H]1C(C)(C)C)[C@@]23[C@@H](O)[C@@H]1OC(=O)[C@@H](C)[C@@]14O (stereo partly drawn) | > 100 | > 100 | > 100
C[C@@H]1C(=O)O[C@H]2C[C@]34C5OC(=O)[C@]3(OC(O)C4[C@H](C(C)(C)C)[C@H]5O)[C@]21O (stereo partly drawn) | > 100 | > 100 | > 100

Reference: ChEMBL document CHEMBL1142995, “Probing the pharmacophore of ginkgolides as glycine receptor antagonists” (J Med Chem, 2007)
